What was measured:
[1] = test system: patients with MET-dysregulated advanced hepatocellular carcinoma (HCC); assay: Antitumor activity per RECIST 1.1; format: in vivo, human; conditions: for Best overall response: Unknown: RECIST 1.1 data do not qualify for PD, PR, or SD
Outline: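 Asia-Pacific patients with advanced HCC received oral test compound twice daily in continuous 21-day cycles: 300 mg capsules (dose-determining), or 600 mg capsules or 400 mg tablets (expansion), until progression or toxicity. Investigator read response per RECIST 1.1 on CT, or contrast MRI if CT was contraindicated. MET-high meant IHC 3+ in ⩾50% tumor cells, or 2+ in ⩾50% plus FISH GCN ⩾5.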

[2] = Plasma pharmacokinetics; format: in vivo, human
[3] = test system: patients with advanced solid tumors; conditions: cited from earlier work
[4] = test system: MET-dependent tumor models; conditions: at well tolerated doses; cited from earlier work
[5] = test system: MET-amplified experimental HCC tumors; conditions: cited from earlier work
[6] = test system: MET; conditions: cited from earlier work
[7] = Dose-determining n = 8 (300 mg BID capsules)
[8] = Dose-expansion, All patients n = 30
[9] = Dose-expansion, MET-high n = 10
[10] = MET-high expansion group (n = 10)
[11] = MET-high expansion group, 1 patient

With `CNC(=O)c1ccc(-c2cnc3ncc(Cc4ccc5ncccc5c4)n3n2)cc1F` [capmatinib] the “Best overall response: Complete response (CR)” value (from here on “Best overall response … (CR)”) [1, 7] was 0 n (%), the “Best overall response: Partial response (PR)” value (“Best overall response … (PR)” for short) [1, 7] was 0 n (%) and the “Best overall response: Progressive disease” value [1, 7] was 3 (38) n (%). The “Best overall response: Unconfirmed CR” value [1, 7] was 0 n (%), the “Best overall response: Unconfirmed PR” value [1, 7] was 0 n (%) and the “Disease control rate (CR + PR + SD) (95% CI)” value [1, 7] was 2 (25) (3.2−65.1) n (%). For the same compound, the “Overall response rate (CI 95%)” value [1, 7] was 0 (0−36.9) n (%), the “Best overall response: Unknown” value [1, 7] was 3 (38) n (%) and the “Best overall response … (CR)” value [1, 8] was 1 (3) n (%). The “Best overall response … (PR)” value [1, 8] was 2 (7) n (%), the “Best overall response: Progressive disease” value [1, 8] was 16 (53) n (%) and the “Best overall response: Unconfirmed CR” value [1, 8] was 0 n (%). The “Best overall response: Unconfirmed PR” value [1, 8] was 1 (3) n (%), the “Disease control rate (CR + PR + SD) (95% CI)” value [1, 8] was 10 (33) (17.3−52.8) n (%) and the “Overall response rate (CI 95%)” value [1, 8] was 3 (10) (2.1−26.5) n (%). The “Best overall response: Unknown” value [1, 8] was 4 (13) n (%), the “Best overall response … (CR)” value [1, 9] was 1 (10) n (%) and the “Best overall response … (PR)” value [1, 9] was 2 (20) n (%). The “Best overall response: Progressive disease” value [1, 9] was 4 (40) n (%), the “Best overall response: Unconfirmed CR” value [1, 9] was 0 n (%) and the “Best overall response: Unconfirmed PR” value [1, 9] was 1 (10) n (%). The “Disease control rate (CR + PR + SD) (95% CI)” value [1, 9] was 5 (50) (18.7−81.3) n (%), the “Overall response rate (CI 95%)” value [1, 9] was 3 (30) (6.7−65.2) n (%) and the “Best overall response: Unknown” value [1, 9] was 1 (10) n (%). The “Best overall response … (CR)” value ([1]; Dose-expansion, MET-low n = 20) was 0 n (%), the “Best overall response … (PR)” value ([1]; Dose-expansion, MET-low n = 20) was 0 n (%) and the “Best overall response: Progressive disease” value ([1]; Dose-expansion, MET-low n = 20) was 12 (60) n (%). For the same compound, the “Best overall response: Unconfirmed CR” value ([1]; Dose-expansion, MET-low n = 20) was 0 n (%), the “Best overall response: Unconfirmed PR” value ([1]; Dose-expansion, MET-low n = 20) was 0 n (%) and the “Disease control rate (CR + PR + SD) (95% CI)” value ([1]; Dose-expansion, MET-low n = 20) was 5 (25) (8.7−49.1) n (%). For the same compound, the “Overall response rate (CI 95%)” value ([1]; Dose-expansion, MET-low n = 20) was 0 (0−16.8) n (%), the “Best overall response: Unknown” value ([1]; Dose-expansion, MET-low n = 20) was 3 (15) n (%) and the “number of complete responses” value [1, 10] was 1. For the same compound, the “number of partial responses” value [1, 10] was 2, the “duration of durable complete response” value [1, 11] was greater than 600 days and the “duration of durable partial response” value [1, 11] was greater than 600 days. The overall response rate ([1]; all expansion patients (n = 30), regardless of MET status) was 10%, the “time on treatment of two responding patients” value ([1]; at data cut-off, still on treatment) was “over 600 days” and the “patients with MET-high status achieving tumor shrinkage” value ([1]; expansion stage) was 6/10. For the same compound, the overall response rate ([1]; expansion stage, MET-high (n = 10)) was 30%, the “Tmax, Median” value ([2]; 300 mg BID capsule, Cycle 1 Day 1, n = 8, plasma) was 2.0 h and the AUC(0-t) ([2]; human, plasma, oral, 300 mg, geomean AUC0−12 h, 300 mg BID capsules, cycle 1 day 1) was 7740 ng·h/mL. For the same compound, the Cmax ([2]; human, plasma, oral, 300 mg, geomean Cmax, 300 mg BID capsules, cycle 1 day 1) was 2140 ng/mL, the steady-state accumulation ([2]; patients with HCC) was “minimal” and the safety profile [3] was “tolerable safety profile”. The “effect on MET-dependent tumor models” value [4] was “causes regression”, the “sensitivity of tumors to capmatinib” value [5] was “highly sensitive” and the MET inhibition [6] was “highly potent and selective”.
